According to ChEMBL document CHEMBL2311256, “Design and synthesis of biaryl aryl stilbenes/ethylenes as antimicrotubule agents” (Eur J Med Chem, 2013):
Active and inactive are the calls of the source. No cut-off for these calls is given here.

Tests used:
[1] = system: HeLa; experiment: Cytotoxicity against human HeLa cells after 48 hrs by MTT assay; type: functional, cell-based
In short: (§1)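 Cells given 24 h settling, then 48 h continuous exposure to 1, 10, 100 and 1000 µM in triplicate wells. A549, SK-N-SH and HeLa grown in DMEM with 10% FBS; DU145 in MEM with non-essential amino acids, 1 mM pyruvate, insulin and 10% FBS; all at 37 °C, 5% CO2. Read-out was MTT (60 min, 37 °C), DMSO elution, 560 nm. IC50 = 50% absorbance reduction versus control, mean ± SD of three experiments.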

[2] = system: SK-N-SH; experiment: Cytotoxicity against human SK-N-SH cells after 48 hrs by MTT assay; type: functional, cell-based; in short: as §1
[3] = system: DU-145; experiment: Cytotoxicity against human DU145 cells after 48 hrs by MTT assay; type: functional, cell-based; details: DU-145, 48 h; in short: as §1
[4] = species: Bos taurus; experiment: Inhibition of bovine brain tubulin polymerization at 5 uM by fluorescence assay
[5] = system: A549; experiment: Cytotoxicity against human A549 cells after 48 hrs by MTT assay; type: functional, cell-based; details: A549, 48 h; in short: as §1
[6] = biological target: T1, Tubulin (Homo sapiens) (UniProt P68371+Q9H4B7+P0DPH7+P68366+Q13509+Q71U36+P04350+Q3ZCM7+P07437+P68363+Q9BQE3+Q6PEY2+Q13885+Q9BVA1+Q9BUF5); details: HeLa, 1 uM
[7] = system: HeLa; experiment: Induction of cyclin B1 expression in human HeLa cells at 10 uM after 24 hrs by immunoblotting; type: functional, cell-based
In short: (§2)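 HeLa seeded at 1 × 10^5 cells/well and treated 24 h. Cells washed with PBS, lysed in 1X SDS sample buffer, run on SDS-PAGE and transferred to nitrocellulose. Blots probed with anti-cyclin B1 (1:1500) and HRP goat anti-rabbit secondary (1:5000), detected by enhanced chemiluminescence.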

[8] = Inhibition of bovine brain tubulin polymerization by fluorescence assay; design: species or system Bos taurus
[9] = biological target: T1, Tubulin (Homo sapiens); experiment: Inhibition of tubulin polymerization in human HeLa cells assessed as tubulin cytoskeleton at 10 uM after 24 hrs by immunohistochemistry analysis; type: cell-based
In short: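 HeLa on coverslips treated 24 h at 10 µM, then fixed in 3.5% formaldehyde/PBS for 10 min and permeabilized with 0.5% Triton X-100/0.05% Tween-20. Blocked in 2% BSA, stained with anti-tubulin (1:200, 4 h, RT) and FITC anti-mouse secondary (1:500, 1 h), DAPI counterstain. Imaged by fluorescence microscopy; five fields of view.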

[10] = system: HeLa; experiment: Antimitotic activity in human HeLa cells assessed as accumulation at G2/M phase at 10 uM after 24 hrs by flow cytometry analysis (reference value: 19.4%); type: functional
In short: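 Cells treated 24 h at 10 µM, trypsin-EDTA harvested, fixed in ice-cold 70% ethanol at 4 °C for 30 min, then stained 30 min in propidium iodide (0.2 mg) plus RNase A (2 mg) per 1 mL. DNA content of 20,000 events measured by flow cytometry, and the percentage of cells in G2/M quantified against untreated and DMSO controls.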

[11] = biological target: T1, Tubulin (Homo sapiens); experiment: Inhibition of tubulin polymerization in human HeLa cells assessed as tubulin soluble fraction at 10 uM after 24 hrs by immunohistochemistry analysis; type: cell-based
[12] = biological target: T1, Tubulin (Homo sapiens); experiment: Inhibition of tubulin polymerization in human HeLa cells assessed as tubulin polymerized fraction at 1 uM after 24 hrs by immunohistochemistry analysis; type: cell-based
[13] = system: HeLa; experiment: Induction of cyclin B1 expression in human HeLa cells at 1 uM after 24 hrs by immunoblotting; type: functional, cell-based; in short: as §2

| inhibition [4] [%] | inhibition [6] | IC50 [8] [µM] | inhibition [9] | inhibition [11] | inhibition [12] | Structure (SMILES) | IC50 [1] [µM] | IC50 [2] [µM] | IC50 [3] [µM] | IC50 [5] [µM] | Activity [7] | Activity [10] [%] | Activity [13] |
| --- | --- | --- | --- | --- | --- | --- | --- | --- | --- | --- | --- | --- | --- |
| 21 | – | – | – | – | – | C=C(c1ccc(OC)cc1)c1cc(OC)c(OC)c(OC)c1-c1ccc2ccccc2c1 | 35 | 6 | 46 | 15 | – | – | – |
| 50 | – | – | – | – | – | COc1ccc(/C=C/c2cc(OC)c(OC)c(OC)c2-c2ccc3ccccc3c2)cc1 | 13 | 16 | 32 | 14 | – | – | – |
| 33 | – | – | – | – | – | COc1ccc(/C=C/c2cc(OC)c(OC)c(OC)c2-c2ccc(C(C)(C)C)cc2)cc1 | 28 | 30 | 45 | 32 | – | – | – |
| 33 | – | – | – | – | – | COc1ccc(/C=C/c2cc(OC)c(OC)c(OC)c2-c2ccc(OC)c(OC)c2)cc1 | 45 | 42 | 34 | 28 | – | – | – |
| 22 | – | – | – | – | – | COc1ccc(/C=C/c2cc(OC)c(OC)c(OC)c2-c2ccccc2)cc1 | 26 | 11 | 51 | 36 | – | – | – |
| – | Active | – | – | – | – | COC(=O)Nc1nc2cc(C(=O)c3cccs3)ccc2[nH]1 | – | – | – | – | – | – | – |
| 48 | – | – | – | – | – | COc1ccc(/C=C/c2cc(OC)c(OC)c(OC)c2-c2ccc(F)c(C)c2)cc1 | 17 | 19 | 23 | 18 | – | – | – |
| 20 | – | – | – | – | – | COc1ccc(/C=C/c2cc(OC)c(OC)c(OC)c2-c2ccc(OC)cc2)cc1 | 19 | 36 | 34 | 35 | – | – | – |
| 49 | – | – | – | – | – | C=C(c1ccc(C(F)(F)F)cc1)c1cc(OC)c(OC)c(OC)c1-c1ccccc1 | 32 | 13 | 31 | 48 | – | – | – |
| 51 | – | – | – | – | – | C=C(c1ccc(Cl)cc1)c1cc(OC)c(OC)c(OC)c1-c1ccccc1 | 34 | 25 | 29 | 40 | – | – | – |
| 32 | – | – | – | – | – | C=C(c1ccc(C)cc1)c1cc(OC)c(OC)c(OC)c1-c1ccccc1 | 28 | 31 | 28 | 35 | – | – | – |
| 23 | – | – | – | – | – | C=C(c1ccc(OC)cc1)c1cc(OC)c(OC)c(OC)c1-c1ccc(C(C)(C)C)cc1 | 39 | 24 | 39 | 27 | – | – | – |
| 62 | – | 6.8 | Active | Active | – | COc1ccc(/C=C/c2cc(OC)c(OC)c(OC)c2-c2ccc3c(c2)OCO3)cc1 | 8.7 | 8 | 7.3 | 6.3 | Active | 73.02 | – |
| – | – | – | – | – | Active | CC(=O)O[C@H]1C(=O)[C@@]2(C)[C@H]([C@H](OC(=O)c3ccccc3)[C@]3(O)C[C@H](OC(=O)[C@H](O)[C@@H](NC(=O)c4ccccc4)c4ccccc4)C(C)=C1C3(C)C)[C@]1(OC(C)=O)CO[C@@H]1C[C@@H]2O | – | – | – | – | – | – | Active |
| 40 | – | – | – | – | – | C=C(c1ccccc1)c1cc(OC)c(OC)c(OC)c1-c1ccccc1 | 42 | 34 | 36 | 17 | – | – | – |
| 47 | – | – | – | – | – | COc1cc(/C=C/c2ccc(C)cc2)c(-c2ccccc2)c(OC)c1OC | 45 | 31 | 101 | 54 | – | – | – |
| 53 | – | 11.2 | Active | – | – | C=C(c1ccc(OC)cc1)c1cc(OC)c(OC)c(OC)c1-c1ccc(F)c(F)c1 | 5.9 | 7.5 | 6.8 | 6.5 | Active | 70.02 | – |
| 40 | – | – | – | – | – | C=C(c1ccc(OC)cc1)c1cc(OC)c(OC)c(OC)c1-c1ccc(Cl)cc1 | 30 | 15 | 33 | 29 | – | – | – |
| 40 | – | – | – | – | – | C=C(c1ccc(OC)cc1)c1cc(OC)c(OC)c(OC)c1-c1ccc(OC)cc1 | 72 | 75 | 37 | 14 | – | – | – |
| 41 | – | – | – | – | – | COc1cc(/C=C/c2ccccc2)c(-c2ccccc2)c(OC)c1OC | 89 | 63 | 82 | 79 | – | – | – |
| 26 | – | – | – | – | – | COc1ccc(/C=C/c2cc(OC)c(OC)c(OC)c2-c2ccc(Cl)cc2)cc1 | 49 | 15 | 35 | 30 | – | – | – |
| 56 | – | 8.6 | Active | Active | – | C=C(c1ccc(OC)cc1)c1cc(OC)c(OC)c(OC)c1-c1ccc2c(c1)OCO2 | 5.4 | 6.1 | 6 | 5 | Active | 73 | – |
| 49 | – | – | – | – | – | C=C(c1ccc(OC)cc1)c1cc(OC)c(OC)c(OC)c1-c1ccccc1 | 11 | 31 | 8 | 22 | – | – | – |
| 55 | – | 9.2 | Active | – | – | COc1ccc(/C=C/c2cc(OC)c(OC)c(OC)c2-c2ccc(F)c(F)c2)cc1 | 9.2 | 6.9 | 7.5 | 7.5 | Active | 71.16 | – |
